# XBP1 UPR activ – activators of adaptive arm of unfolded protein response (XBP1). activation, % at 20 µM. AID 463104. 0.33% of 330,000 active. CHO-XBP1 luciferase reporter, IRE1-XBP1 UPR activation, luminescence; percent of tunicamycin response, DMSO as zero;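 active = versus positive control, 20 µM dose yields 30% or more activation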;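 also: 100% = tunicamycin at 10 µg/mL and 0% = DMSO only wells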
#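 Test system: CHO-XBP1 luciferase reporter cells | Buffer or medium: Serum-containing F12 medium, 10% FBS | Schedule: 6 h compound exposure at 37 °C, 5% CO2 | Detection: Steady-Glo luciferase glow luminescence, 10 min after reagent addition | Read-out basis: Activation, % of tunicamycin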
# T cell HTS – T cell immune modulators affecting CD8 T cell-vesicle binding | 0.068% of 330,000 active | 2C CD8+ T cell-vesicle binding, flow cytometry; active compounds read low | response (vesicle binding), % at 7 µM;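 active = response, share of CD8 T cells binding vesicles, and their 90th percentile fluorescence all below set limits, cut at about 80% in these data, passing the limit was not always enough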;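 also: values below 100% mean blocked vesicle binding to the CD8+ T cells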
#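 Test system: purified 2C TCR transgenic mouse naive CD8+ T cells. Probe or stimulus: QL9-peptide-loaded Drosophila micro-vesicles bearing Ld, ICAM-1 and B7-1. Incubation: binding step 1.5 h, 37 °C, antibody labelling 20 min, ice. Measured by: flow cytometry of vesicle-bound cells.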
# UPR CHOP act – activators of apoptotic arm of unfolded protein response (CHOP). activation, % at 10 µM. AID 449763. 0.34% of 330,000 active. CHO-CHOP luciferase reporter, UPR activation, luminescence; percent of tunicamycin response over DMSO baseline;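 active = at 10 µM dose, activation of 40% or more, normalized to positive control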;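 also: 100% = tunicamycin at 10 µg/mL and 0% = DMSO alone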
#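 Dosing – one dose, 10 µM in 0.5% DMSO · System – CHO-CHOP cells, stable luciferase reporter of PERK-eIF2a-CHOP signalling · Input – 500 cells/well · Control set – tunicamycin 10 µg/mL final as positive, DMSO-only wells as negative · Timing – 6 h compound treatment, 37 °C · Measure – % activation vs tunicamycin · Technique – luminescence read with Steady-Glo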
# Beta2AR agonist – human beta-2 adrenergic receptor agonism by FAP; Am2.2-beta2AR cells, FAP receptor internalization, flow cytometry; response, % (test concentration not listed); 0.43% of 340,000 active; AID 504454; P07550;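 active = response above a set limit, near 3 SD of response in nonfluorescent compounds, cut at about 42% in these data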
# Target sequence (P07550 whole entry, looked up): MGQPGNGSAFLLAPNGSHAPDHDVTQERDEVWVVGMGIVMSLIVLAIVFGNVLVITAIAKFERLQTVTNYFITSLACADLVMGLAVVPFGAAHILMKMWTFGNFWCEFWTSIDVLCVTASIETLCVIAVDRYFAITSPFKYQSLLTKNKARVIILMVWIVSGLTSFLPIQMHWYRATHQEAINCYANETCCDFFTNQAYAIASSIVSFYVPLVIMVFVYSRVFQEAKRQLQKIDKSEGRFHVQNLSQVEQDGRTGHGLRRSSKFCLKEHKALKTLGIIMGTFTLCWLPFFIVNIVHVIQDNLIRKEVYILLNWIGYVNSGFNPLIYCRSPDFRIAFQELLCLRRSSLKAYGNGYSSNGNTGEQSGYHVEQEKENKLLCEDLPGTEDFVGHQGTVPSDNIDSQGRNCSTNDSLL
# CHOP UPR conf – confirmation of apoptotic unfolded protein response (CHOP) activators; shares compounds with UPR CHOP act; CHO-CHOP cells, CHOP-luciferase reporter luminescence; percent of tunicamycin response, DMSO as zero; activation, % at 10 µM; 64% of 1,000 active; AID 463112; in the data active = activation above about 33%;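 also: 0% = DMSO wells and 100% = tunicamycin 10 µg/mL wells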
# UPR XBP1 confirm – adaptive UPR (XBP1) activation, confirmed; shares compounds with XBP1 UPR activ; CHO-XBP1 IRE1-XBP1 luciferase reporter, luminescence; activation, % at 20 µM; 63% of 1,000 active;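 active = reporter signal at least 30% of the positive control's activation in two or more of four replicate wells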;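 also: plate controls were DMSO negative control for no effect and tunicamycin 10 µg/mL positive control for full effect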
# Numbers without * were called inactive; i = inactive; x = no result given. Only some compounds are listed: those with a hit (about 1% of all), similar ones and a draw of the others.
SMILES,XBP1 UPR activ,T cell HTS,UPR CHOP act,Beta2AR agonist,CHOP UPR conf,UPR XBP1 confirm
C[N+](C)(C)CC(=O)N1CCN(c2ccc3ccccc3n2)CC1,-2,200,-1,-13,x,x
Nc1c(N(Cc2ccccc2)C(=O)COc2cccc(Cl)c2)c(=O)[nH]c(=O)n1Cc1ccccc1,-3,241,1,2,x,x
COc1ccc(CNc2nc(-c3ccccc3)nn2C(=O)c2ccc([N+](=O)[O-])cc2)cc1,33*,i,6,1,x,1
O=[N+]([O-])c1ccccc1S(=O)(=O)Nc1ccc(-c2ccc(N3CCOCC3)nn2)cc1,4,i,1,9,x,x
CCCCCn1c(=O)c(C(=O)OCC)c(O)c2ccccc21,-1,260,-2,7,x,x
S=c1[nH]nc(C2CCCCC2)n1/N=C/c1ccccc1Br,-4,116,-2,9,x,x
COc1cc(/C=C2/C(=N)N3C=CSC3=NC2=O)ccc1OCCCOc1cc(C)ccc1C,85*,234,-1,63*,x,129*
CCOC(=O)c1sc(NC(=S)NC(=O)c2ccccc2)c(C(=O)OCC)c1C,51*,540,51*,-2,98*,114*
Cc1ccc(C(=O)C(C(=O)/C=C/c2ccccc2)=C2SCCCS2)cc1,30*,298,75*,17,96*,39*
O=c1cc(C(Cl)(Cl)Cl)oc2c1ccc1ccccc12,163*,400,47*,14,33*,286*
COc1ccc(OC)c(NC(=O)c2ccc3c(=O)n(CCc4ccccc4)c(=S)[nH]c3c2)c1,36*,242,46*,-4,7,16
COc1cc(NC(=O)c2ccc(C)cc2C)ccc1NC(=O)c1cc2ccccc2o1,148*,195,56*,-5,15,72*
N#Cc1ccc(N/N=C/c2cn(-c3ccccc3)nc2-c2ccccc2)c([N+](=O)[O-])c1,43*,414,107*,-12,108*,122*
O=C(Nc1ccc(Br)cc1)c1cc(-c2ccncc2)nc2ccccc12,122*,472,67*,1,29,105*
COC(=O)c1ccc(COc2ccccc2/C=C(\C#N)C(=O)Nc2c(C)cccc2C)cc1,65*,424,128*,10,85*,65*
COc1ccc2c(C(=O)c3ccc(C)cc3)n(Cc3ccc(C(N)=O)cc3)[n+]([O-])c2c1,3,158,6,-9,x,x
O=C1c2cccnc2C(Nc2ccc(Br)cc2)N1Cc1cccs1 (stereo unspecified),2,301,-2,4,x,x
O=C(Nc1ccc([N+](=O)[O-])cc1)C(Cc1ccccc1)N1C(=O)c2cccc3cccc(c23)C1=O (stereo unspecified),42*,52,24,5,x,46*
CCC(=O)OCCNc1cc(Sc2nc3ccccc3s2)c2nonc2c1[N+](=O)[O-],-7,188,-9,-203,x,x
O=C(O)c1ccc(N2C(=O)/C(=C/c3ccc(-c4ccc([N+](=O)[O-])cc4)o3)C=C2c2ccccc2)cc1,57*,461,44*,-195,20,80*
O=C(C[n+]1ccc(-c2cc(C(=O)Nc3cccc(C(F)(F)F)c3)c3ccccc3n2)cc1)c1cccc([N+](=O)[O-])c1,106*,135,11,1,x,91*
O=C(O)c1ccccc1CSc1ncn[nH]1,-1,205,0,6,x,x
Cc1ccc(-n2nc3cc(C)c(NC(=S)NC(=O)/C=C/c4ccco4)cc3n2)cc1,56*,371,65*,-5,128*,114*
Cc1cccc(NS(=O)(=O)c2ccc(C(=O)N3CCCC3)cc2)c1C,-1,494,0,-5,x,x
O=C(CSc1nnc(-c2ccccc2)n1C1CCCCC1)Nc1ccc(S(=O)(=O)Nc2ccccn2)cc1,-4,417,7,3,x,x
SMILES,XBP1 UPR activ,T cell HTS,UPR CHOP act,Beta2AR agonist,CHOP UPR conf,UPR XBP1 confirm
Cc1ccc(-c2nc(N/N=C/c3cccc([N+](=O)[O-])c3)c3ccccc3n2)cc1,194*,208,165*,9,89*,223*
O=C(CSc1nnc2ccc(-c3ccccn3)nn12)NCCc1ccccc1,-2,44,-1,5,x,x
CCOCCCNC(=S)NCCCNc1nc2c(C)cc(C)cc2cc1C#N,x,x,x,16,x,x
CCO[C@@H]1OC(C(=O)N2CCCCCCC2)=C[C@H](c2csc3ccccc23)[C@H]1CCCO,-1,424,-1,-12,x,x
CC(=O)/C=C\c1cn(-c2ncc(C(F)(F)F)cc2Cl)c2ccccc12,0,312,2,-8,x,x
O=C(Nc1cccc(Br)c1)c1ccc(CN2CCc3ccccc3C2)cc1,3,114,2,17,x,x
COc1ccc2[nH]c3c(c2c1)CCN1C(=O)C(CC(=O)NC/C=C(\C)CCC=C(C)C)C[C@H](C(=O)N(C(C)C)C(C)C)[C@@]31C (stereo partly specified),33*,x,5,-7,x,46*
Cc1cc(C)c2sc(N(CCCN(C)C)C(=O)c3ccc(S(=O)(=O)N4CCCc5ccccc54)cc3)nc2c1,31*,576,8,33,x,54*
Cc1ccccc1C(=O)NCCNc1ccc([N+](=O)[O-])cc1,-2,344,-1,-5,x,x
COc1ccc(CC(=O)Nc2ccc(-c3noc(-c4cc(OC)c(OC)c(OC)c4)n3)cc2)cc1,4,201,4,9,x,x
Cc1ccc2c(c1)C(=O)C(=O)N2Cc1ccc(Br)cc1,52*,172,2,19,x,40*
OCC1(Cc2cccc(C(F)(F)F)c2)CCN(Cc2cc3ccccc3o2)CC1,0,217,0,4,x,x
Cc1ccc(NC2=C(Cl)C(=O)OC2OC(C)C)c(C)c1 (stereo unspecified),36*,231,2,-8,x,0
O=c1/c(=C/c2ccc(O)cc2)sc2nc3cc(Br)cnc3n12,79*,337,63*,x,13,21
Cc1nn(-c2ccccc2)c(C)c1/C=N/NC(=O)CSc1nc2ccccc2c(=O)n1-c1ccc(Br)cc1,69*,214,252*,0,60*,111*
CCn1cc(C(=O)NC(C)C23CC4CC(CC(C4)C2)C3)cn1 (stereo unspecified),2,187,2,-1,x,x
CC1CCCCC1N1CN=C(Nc2nc3ccccc3s2)NC1 (stereo unspecified),90*,334,46*,-4,86*,99*
CN(C)CCCN(C(=O)c1cc(-c2cccs2)nc2ccccc12)c1nc2ccc(F)cc2s1,33*,368,5,16,x,40*
COc1cccc2c1[C@@H]1CN(CCCCn3c(=O)[nH]c4c(sc5ncc(-c6ccccc6)nc54)c3=O)C[C@@H]1CO2,-7,416,7,31,x,x
